# Measurements of several laboratories.
# Protocols differ between the studies behind these lines.
SMILES,cell line,read-out,action,technique,time,setting,IC50 [µM]
COc1cccc2c1C(=O)c1c(O)c3c(c(O)c1C2=O)C[C@@](O)(C(=O)CO)C[C@@H]3O[C@H]1C[C@H](N)[C@H](O)[C@H](C)O1,CHO-K1,cell growth or viability,,SRB,72 h,,6.2
Cc1cc(Nc2ncc(Cl)c(Nc3ccccc3S(=O)(=O)C(C)C)n2)c(OC(C)C)cc1C1CCNCC1,Rh30,cell growth or viability,,,72 h,,0.64
CCOc1ccc(-c2nc3ccc(C)cc3[nH]2)cc1,human Rhabdomyosarcoma cell,cell growth or viability,,MTT,48 h,,76.2
Cn1nnc2c(-c3ccccc3)ncn2c1=O,D54,cell growth or viability,,resazurin,7 days,,7
COc1ccccc1/C=C/CNCC(O)COc1ccccc1 (stereo not drawn),NCI-H1299,cell growth or viability,,CCK-8,72 h,,33.1
c1ccc2[nH]c(-c3ccncc3)nc2c1,human Rhabdomyosarcoma cell,cell growth or viability,,MTT,48 h,,31.2
COc1ccccc1/C=C/CNCC(O)COc1ccc(C2CCCCC2)cc1 (stereo not drawn),NCI-H1299,cell growth or viability,,CCK-8,72 h,,29.5
CCn1c(-c2nnc(NC(=O)c3cc4c([nH]c5ccccc54)c(-c4cc(OC)c(OC)c(OC)c4)n3)s2)cc2ccccc21,HL-60,cell growth or viability,,MTT,72 h,,43.2
O=C(/C=C(/C=C/c1cccnc1)NCCO)/C=C/c1cccnc1,CHO-K1,cell growth or viability,,MTT,72 h,,> 75
COc1ccccc1OCCNC[C@@H](O)COc1cccc2[nH]c3ccccc3c12,NCI-H1299,cell growth or viability,,CCK-8,,,41.5
O=C(/C=C(O)/C=C/c1c[nH]c2ccccc12)/C=C/c1c[nH]c2ccccc12,CHO-K1,cell growth or viability,,SRB,72 h,,12.1
CC(C)(C)Nc1c(-c2ccc([N+](=O)[O-])cc2)nc2ccccn12,Vero,cell growth or viability,,MTT,48 h,,85
Cn1c(-c2nnc(NC(=O)c3cc4c([nH]c5ccccc54)c(-c4ccccc4)n3)s2)cc2ccccc21,HL-60,cell growth or viability,,MTT,72 h,,33.2
COCOc1c(OC)cc(C(=O)c2csc(-c3ccccc3)n2)cc1OC,B16-F1,cell growth or viability,,SRB,,,0.055
CC(C)C[C@H](NC(=O)[C@H](Cc1ccccc1)NC(=O)c1cnccn1)B(O)O,MKN-45,cell growth or viability,,ATP luminescence,,,0.014
Nc1c(-c2ccccc2[N+](=O)[O-])nc2ccccn12,Vero,cell growth or viability,,MTT,48 h,,65
COc1cc(/C=C/c2cc(/C=C/c3ccncc3)[nH]n2)ccc1O,CHO-K1,cell growth or viability,,SRB,72 h,,41.8
COc1ccccc1/C=C/CNCC(O)COc1ccc2[nH]c3ccccc3c2c1 (stereo not drawn),NCI-H1299,cell growth or viability,,CCK-8,72 h,,6.1
COc1cc(/C=C/C(=O)CC(=O)/C=C/c2ccc(O)c(OC)c2)ccc1O,CHO-K1,cell growth or viability,,MTT,72 h,,44.9
CC(C)CNC(=C\C(=O)/C=C/c1cccnc1)/C=C/c1cccnc1,CHO-K1,cell growth or viability,,SRB,72 h,,28.6
NS(=O)(=O)OC[C@@H]1C[C@@H](n2ccc3c(N[C@H]4CCc5ccccc54)ncnc32)C[C@@H]1O,NCI-H1299,cell growth or viability,,CCK-8,72 h,,0.9
CCCCN(CCCC)C(=O)c1ncn2c(=O)n(C)nnc12,D54,cell growth or viability,,resazurin,7 days,,11
COc1ccc(-c2nc3ccccc3n2Cc2ccccc2)cc1OC,human Rhabdomyosarcoma cell,cell growth or viability,,MTT,,,18.4
COc1cc(Nc2nccc(-c3cnn4nc(OC)ccc34)n2)cc(C(F)(F)F)c1,COR-L279,cell growth or viability,,ATP luminescence,,,0.21
Nc1ccc(-c2nc3cnccn3c2N)cc1,Vero,cell growth or viability,,MTT,48 h,,96
COc1cc(/C=C/C(=O)/C=C(O)/C=C/c2ccccn2)ccc1O,CHO-K1,cell growth or viability,,SRB,72 h,,30.9
COc1ccccc1/C=C/CNCC(O)COc1cccc2[nH]ccc12 (stereo not drawn),NCI-H1299,cell growth or viability,,CCK-8,72 h,,23.1
COCCNC(=C\C(=O)/C=C/c1cccnc1)/C=C/c1cccnc1,CHO-K1,cell growth or viability,,MTT,72 h,,45.1
CCOc1cc(-c2nc3ccccc3[nH]2)ccc1O,human Rhabdomyosarcoma cell,cell growth or viability,,MTT,48 h,,29.4
O=C(/C=C(O)/C=C/c1cccnc1)/C=C/c1cccnc1,CHO-K1,cell growth or viability,,MTT,72 h,,7.2
COc1cccc2c1C(=O)c1c(O)c3c(c(O)c1C2=O)C[C@@](O)(C(=O)CO)C[C@@H]3O[C@H]1C[C@H](N)[C@H](O)[C@H](C)O1,CHO-K1,cell growth or viability,,MTT,72 h,,2.5
COc1ccccc1/C=C/CNCC(O)COc1cccc2[nH]c3ccccc3c12 (stereo not drawn),NCI-H1299,cell growth or viability,,CCK-8,72 h,,7.2
Cc1ccc2nc(-c3ccc(Cl)cc3)n(Cc3ccccc3)c2c1,human Rhabdomyosarcoma cell,cell growth or viability,,MTT,,,4.83
O=C(/C=C(O)/C=C/c1ccc2ccccc2n1)/C=C/c1c[nH]c2ccccc12,CHO-K1,cell growth or viability,,MTT,72 h,,41.6
O=C(O)Cc1ccccc1Nc1c(Cl)cccc1Cl,RAW264.7,NO release,inhibitor,,,LPS-stimulated,54.7
Brc1ccc(Nc2nc(NCc3ccccc3)nc(NCc3ccccc3)n2)cc1,SK-BR-3,cell growth or viability,,SRB,72 h,,20.4
COc1ccc(-c2nc3ccccc3[nH]2)cc1O,human Rhabdomyosarcoma cell,cell growth or viability,,MTT,48 h,,53.1
COc1cc([C@@H]2c3cc4c(cc3[C@@H](O[C@@H]3O[C@@H]5CO[C@@H](C)O[C@H]5[C@H](O)[C@H]3O)[C@H]3COC(=O)[C@H]23)OCO4)cc(OC)c1O,SMMC-7721,cell growth or viability,,MTT,48 h,,8.12
C[C@@H](Oc1cc(-c2cnn(C3CCNCC3)c2)cnc1N)c1c(Cl)ccc(F)c1Cl,Rh30,cell growth or viability,,,72 h,,0.99
Cc1ncn2c(=O)n(C)nnc12,D54,cell growth or viability,,resazurin,7 days,,6
COCCCN1C(/C=C/c2cccnc2)=CC(=O)CC1c1cccnc1 (stereo not drawn),CHO-K1,cell growth or viability,,MTT,72 h,,> 75
Cc1ccc2nc(-c3cccnc3)[nH]c2c1,human Rhabdomyosarcoma cell,cell growth or viability,,MTT,48 h,,83.6
O=C(/C=C(O)/C=C/c1ccncc1)/C=C/c1c[nH]c2ccccc12,CHO-K1,cell growth or viability,,MTT,72 h,,42.9
NNc1nc(NCc2ccccc2)nc(Nc2ccc(Br)cc2)n1,SK-BR-3,cell growth or viability,,SRB,72 h,,> 30
COc1cc(/C=C/C(=O)/C=C(O)/C=C/c2c[nH]c3ccccc23)ccc1O,CHO-K1,cell growth or viability,,SRB,72 h,,23.3
Clc1ccc(-c2nc3ccccc3n2Cc2ccccc2)cc1,human Rhabdomyosarcoma cell,cell growth or viability,,MTT,,,31.7
O=C(/C=C(O)/C=C/c1cccs1)/C=C/c1c[nH]c2ccccc12,CHO-K1,cell growth or viability,,SRB,72 h,,11.1
O=C(/C=C(O)/C=C/c1ccc[nH]1)/C=C/c1ccc[nH]1,CHO-K1,cell growth or viability,,SRB,72 h,,11.7
